From ChEMBL document CHEMBL1134386, “Cardioselective K(ATP) channel blockers derived from a new series of m-anisamidoethylbenzenesulfonylthioureas” (J Med Chem, 2001) come the findings set out here.

Common to all, as to format: functional, cell-based
The target of assay [1] is T1, Sulfonylurea receptor 1, Kir6.2 (Homo sapiens) (UniProt Q14654+Q09428). The assay is described as follows: Antiarrhythmic effect in hSUR1/hKir6.2 (pancreatic KATP channel) transfected in CHO cells at a dose of 10 uM. To be noted: at 10 µM. In a few lines: (§1)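 CHO cells stably expressing SUR1/Kir6.2, seeded the day before and washed three times in PBS. Loaded with voltage dye DiBAC4(3), added as a 10 µM solution, with diazoxide, added as a 400 µM solution, both in PBS; 30 min at 37 °C. Compound added after 4 min of baseline. Fluorescence read with 488 nm excitation every 20 s for 20 min. Mean of at least four experiments.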

Assay [2] addresses T1, Sulfonylurea receptor 1, Kir6.2 (Homo sapiens). Kind of assay: Antiarrhythmic effect in hSUR1/hKir6.2 (pancreatic KATP channel) transfected in CHO cells at a dose of 0.1 uM. The note with it: at 0.1 µM. In a few lines:
as §1

For assay [3] the target is unchanged. Kind of assay: Antiarrhythmic effect in hSUR1/hKir6.2 (pancreatic KATP channel) transfected in CHO cells at a dose of 1 uM. The note with it: at 1 µM. In short, it runs like this:
as §1

For assay [4] the target is unchanged. The assay is described as follows: Antiarrhythmic effect in hSUR1/hKir6.2 (pancreatic KATP channel) transfected in CHO cells at 3 nM. In short, it runs like this: (§2)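 CHO cells stably expressing SUR1/Kir6.2, seeded the day before and washed three times with PBS. Loaded with DiBAC4(3) plus diazoxide in PBS for 30 min at 37 °C. Membrane-potential fluorescence read with 488 nm excitation; compound added at 4 min, then readings every 20 s for 20 min. Mean of at least four experiments.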

Assay [5] shares this target. The assay is described as follows: Antiarrhythmic effect in hSUR1/hKir6.2 (pancreatic KATP channel) transfected in CHO cells at 1 nM. In a few lines:
as §2

Turning to `CCCOc1ccc(CCNC(=O)c2cc(Cl)ccc2OC)cc1S(=O)(=O)/N=C(\S)NC`, the inhibition is 103% in assay [1], 4.2% in assay [2] and 63.6% in assay [3].

Take `COc1ccc(Cl)cc1C(=O)NCCc1ccc(S(=O)(=O)NC(=O)NC2CCCCC2)cc1`: the values for the inhibition in assay [4] and in assay [5] were 73.3% and 24%, respectively.

Consider `CN/C(S)=N/S(=O)(=O)c1cc(CCNC(=O)c2cc(Cl)ccc2OC)ccc1-c1ccco1`, for which the inhibition in assay [1] is 82.7%; in assay [2], -2.6%; in assay [3] it was 16%.

Take `CN/C(S)=N/S(=O)(=O)c1cc(CCNC(=O)c2cc(Cl)ccc2OC)ccc1F`: the inhibition in assay [1] is 18.1%; in assay [2] it was -3.9%; in assay [3], -1.3%.

As to `CCc1ccc(CCNC(=O)c2cc(Cl)ccc2OC)cc1S(=O)(=O)/N=C(\S)NC`, the inhibition was determined as 92.9% in assay [1], 1.3% in assay [2] and 20.5% in assay [3].

Regarding `CN/C(S)=N/S(=O)(=O)c1cc(CCNC(=O)c2cc(Cl)ccc2OC)ccc1OCCOCCOC`, the inhibition in assay [1] amounted to 96.4%; in assay [2] it was 1%; in assay [3], 45.5%.

In the case of `CN/C(S)=N/S(=O)(=O)c1cc(CCNC(=O)c2cc(Cl)ccc2OC)ccc1OC(C)C`, the inhibition in assay [1] is 81.1%; in assay [2], -4.7%; in assay [3], 27.4%.

On to `CNC(=O)NS(=O)(=O)c1cc2c(cc1OC)OCCC2CNC(=O)c1cc(Cl)ccc1OC` (single isomer, unassigned; (+)), for which the inhibition amounted to 0.3% in assay [1], 2% in assay [2] and 1% in assay [3].

Turning to `C#Cc1ccc(CCNC(=O)c2cc(Cl)ccc2OC)cc1S(=O)(=O)/N=C(\S)NC`, the figures for the inhibition in assay [1], in assay [2] and in assay [3] were 27.6%, 3.3% and 3.4%, respectively.

In the case of `CN/C(S)=N/S(=O)(=O)c1cc(CCNC(=O)c2cc(Cl)ccc2OC)ccc1N1CCOCC1`, the figures for the inhibition in assay [1], in assay [2] and in assay [3] were 89.1%, -1.6% and 26.7%, respectively.

On to `COc1ccc(Cl)cc1C(=O)NCCc1ccc(OC)c(S(=O)(=O)/N=C(/N)S)c1`, for which the values for the inhibition in assay [1], in assay [2] and in assay [3] were 64.7%, 1.6% and 11.2%, respectively.

As for `CN/C(S)=N/S(=O)(=O)c1cc(CCNC(=O)c2cc(Cl)ccc2OC)ccc1SC`, the inhibition in assay [1] is 81.4%; in assay [2], -2.1%; in assay [3] it was 15.2%.

As for `CN/C(S)=N/S(=O)(=O)c1cccc(CCNC(=O)c2cc(Cl)ccc2OC)c1`, the inhibition was 52.7% in assay [1], -4.1% in assay [2] and 1.9% in assay [3].

Regarding `CN/C(S)=N/S(=O)(=O)c1cc(CCNC(=O)c2cc(Cl)ccc2OC)c(C)c(C)c1OC`, the inhibition in assay [1] amounted to 64.9%; in assay [2], 0.8%; in assay [3], 6.1%.

Take `CCCc1ccc(CCNC(=O)c2cc(Cl)ccc2OC)cc1S(=O)(=O)/N=C(\S)NC`: the inhibition was 97.1% in assay [1], 2.3% in assay [2] and 41.5% in assay [3].

With `CN/C(S)=N/S(=O)(=O)c1cc(CCNC(=O)c2cc(Cl)ccc2OC)ccc1-c1cccnc1`, the inhibition in assay [1] was 62.3%; in assay [2] it was 4.4%; in assay [3], 10.2%.

As for `CN/C(S)=N/S(=O)(=O)c1cc(CCNC(=O)c2cc(Cl)ccc2OC)ccc1-c1ccccc1`, the inhibition was determined as 67.7% in assay [1], 9.4% in assay [2] and 33% in assay [3].

As for `CN/C(S)=N/S(=O)(=O)c1cc(CCNC(=O)c2cc(Cl)ccc2OC)ccc1OC(F)(F)F`, the figures for the inhibition in assay [1], in assay [2] and in assay [3] were 64.9%, 0.8% and 6%, respectively.

Consider `CN/C(S)=N/S(=O)(=O)c1cc(CCNC(=O)c2cc(Cl)ccc2OC)ccc1S(C)(=O)=O`, for which the results for the inhibition in assay [1], in assay [2] and in assay [3] were 16.4%, 1.8% and 1.1%, respectively.

As for `CN/C(S)=N/S(=O)(=O)c1cc(CCNC(=O)c2cc(Cl)ccc2OC)ccc1C`, the figures for the inhibition in assay [1], in assay [2] and in assay [3] were 74.8%, 1.9% and 21%, respectively.

As for `CN/C(S)=N/S(=O)(=O)c1cc(CCNC(=O)c2cc(Cl)ccc2OC)ccc1I`, the inhibition is 89.2% in assay [1], 1.7% in assay [2] and 19.2% in assay [3].

As to `CN/C(S)=N/S(=O)(=O)c1cc(CCNC(=O)c2cc(Cl)ccc2OC)ccc1OCCOC`, the inhibition in assay [1] was 49.5%; in assay [2], 12.5%; in assay [3], 26.2%.

Consider `CNC(=O)NS(=O)(=O)c1cc(CCNC(=O)c2cc(Cl)ccc2OC)c(OC)cc1OC`, for which the inhibition in assay [1] is 13.5%; in assay [2], -0.6%; in assay [3] it was 2.8%.

On to `COc1ccc(Cl)cc1C(=O)NCCc1ccc(OC)c(S(=O)(=O)NC(=O)N(C)C)c1`, for which the inhibition in assay [1] was 25%; in assay [2], -3.6%; in assay [3] it was -3.2%.

Consider `CNC(=O)NS(=O)(=O)c1ccc(CCNC(=O)c2cc(Cl)ccc2OC)cc1`, for which the inhibition in assay [1] is 86.3%; in assay [2], -0.7%; in assay [3], 62.8%.

Consider `CN/C(S)=N/S(=O)(=O)c1cc(CCNC(=O)c2cc(Cl)ccc2OC)ccc1-c1ccccn1`, for which the inhibition in assay [1] stood at 91.4%; in assay [2], 6.6%; in assay [3], 24.4%.

For the molecule `CCOc1ccc(CCNC(=O)c2cc(Cl)ccc2OC)cc1S(=O)(=O)/N=C(\S)NC`, the inhibition is 75.4% in assay [1], -2.7% in assay [2] and 16.3% in assay [3].

With `CN/C(S)=N/S(=O)(=O)c1cc(CCNC(=O)c2cc(Cl)ccc2OC)ccc1Br`, the values for the inhibition in assay [1], in assay [2] and in assay [3] were 67.7%, 3.3% and 2.2%, respectively.

In the case of `CNC(=O)NS(=O)(=O)c1cc2c(cc1OC)OCCC2CNC(=O)c1cc(Cl)ccc1OC` (single isomer, unassigned; (-)), the values for the inhibition in assay [1], in assay [2] and in assay [3] were 105%, 2.5% and 14.2%, respectively.

For the molecule `CN/C(S)=N/S(=O)(=O)c1cc2c(cc1OC)OCCC2CNC(=O)c1cc(Cl)ccc1OC` (single isomer, unassigned; (-)), the inhibition is 75.7% in assay [1], 6.8% in assay [2] and 63% in assay [3].

Consider `CNC(=S)NS(=O)(=O)c1cc(CCNC(=O)c2cc(Cl)ccc2OC)ccc1OC`, for which the inhibition was 83.8% in assay [1], 5% in assay [2] and 24.3% in assay [3].

Turning to `CN/C(S)=N/S(=O)(=O)c1cc(CCNC(=O)c2cc(Cl)ccc2OC)cc(OC)c1OC`, the inhibition was -2.34% in assay [1], -3.8% in assay [2] and -2.12% in assay [3].

Regarding `CN/C(S)=N/S(=O)(=O)c1cc(CCNC(=O)c2cc(Cl)ccc2OC)ccc1Cl`, the inhibition turned out to be 40.1% in assay [1], 2.3% in assay [2] and 2.8% in assay [3].

With `CN/C(S)=N/S(=O)(=O)c1cc(CCNC(=O)c2cc(Cl)ccc2OC)ccc1[S+](C)[O-]` (stereo not given), the figures for the inhibition in assay [1], in assay [2] and in assay [3] were 17.6%, 1.9% and 2.4%, respectively.

Turning to `C=CCOc1ccc(CCNC(=O)c2cc(Cl)ccc2OC)cc1S(=O)(=O)/N=C(\S)NC`, the figures for the inhibition in assay [1], in assay [2] and in assay [3] were 94%, 1.7% and 31.8%, respectively.

For `COc1ccc(Cl)cc1C(=O)NCCc1ccc(OC)c(S(=O)(=O)NC(=O)NC2CCCCC2)c1`, the inhibition came to 81.7% in assay [1], 65.5% in assay [2] and 92.8% in assay [3].

With `CNC(=O)NS(=O)(=O)c1cc(CCNC(=O)c2cc(Cl)ccc2OC)ccc1OC`, the inhibition in assay [1] is 43.9%; in assay [2] it was -2.8%; in assay [3], -1.3%.

Consider `CN/C(S)=N/S(=O)(=O)c1cc(CCNC(=O)c2cc(Cl)ccc2OC)c(OC)cc1OC`, for which the inhibition in assay [1] was 30.5%; in assay [2], -1%; in assay [3], 0.7%.

Consider `CN/C(S)=N/S(=O)(=O)c1cc2c(cc1OC)OCCC2CNC(=O)c1cc(Cl)ccc1OC` (single isomer, unassigned; (+)), for which the inhibition in assay [1] is 70.7%; in assay [2], -3.9%; in assay [3], 3.6%.

For `CN/C(S)=N/S(=O)(=O)c1cc(CCNC(=O)c2cc(Cl)ccc2OC)c(OC)c(C)c1OC`, the inhibition was 47.8% in assay [1], -2% in assay [2] and 6.7% in assay [3].

Take `COc1ccc(Cl)cc1C(=O)NCCc1ccc(OC)c(S(=O)(=O)/N=C(\S)NC2CCCCC2)c1`: the inhibition in assay [1] came to 122%; in assay [2], 20.5%; in assay [3], 87.6%.

As to `CN/C(S)=N/S(=O)(=O)c1cc(CCNC(=O)c2cc(Cl)ccc2OC)ccc1C(C)C`, the inhibition in assay [1] amounted to 92.4%; in assay [2] it was 12%; in assay [3], 29.3%.
